{"data": "Measured values pooled from the literature", "ADORA2B": "Adenosine receptor A2b (ADORA2B, Homo sapiens, UniProt P29275)", "F12": "Coagulation factor XII (F12, Homo sapiens, UniProt P00748)", "CYP3A4": "Cytochrome P450 3A4 (CYP3A4, Homo sapiens, UniProt P08684)", "note": "Each line is one published result; the experiments were not run side by side."}
{"Structure (SMILES)": "O=c1cc(-c2ccc(O)cc2)oc2c([C@@H]3OC[C@H](O)[C@H](O)[C@H]3O)c(O)c([C@@H]3O[C@H](CO)[C@@H](O)[C@H](O)[C@H]3O)c(O)c12", "target": "Calcium/calmodulin-dependent protein kinase type II subunit gamma (CAMK2G, Homo sapiens, UniProt Q13555)", "test": "enzyme activity, inhibitor", "measurement": "IC50", "value": "189 µM"}
{"Structure (SMILES)": "CN(C)c1ncnc2c1ncn2[C@@H]1O[C@H](CO)[C@@H](O)[C@H]1O", "target": "ADORA2B", "test": "G protein activation, agonist", "measurement": "EC50", "value": "22 µM"}
{"Structure (SMILES)": "O=c1oc(-c2ccco2)nc2ccccc12", "target": "F12", "test": "enzyme activity, inhibitor, absorbance", "conditions": "pH 7.4", "measurement": "IC50", "value": "> 50 µM"}
{"Structure (SMILES)": "COc1cc(O)c2c(c1)C(=O)c1cc(C)cc(O)c1C2=O", "target": "CYP3A4", "test": "enzyme activity, inhibitor", "system": "human, liver microsomes", "conditions": "pH 7.4, testosterone probe", "measurement": "IC50", "value": "13.5 µM"}
{"Structure (SMILES)": "CC(C)=CCNc1ncnc2c1ncn2[C@@H]1O[C@H](CO)[C@@H](O)[C@H]1O", "target": "ADORA2B", "test": "G protein activation, agonist", "measurement": "EC50", "value": "84 µM"}
{"Structure (SMILES)": "O=c1oc(-c2cccnc2)nc2ccccc12", "target": "F12", "test": "enzyme activity, inhibitor, absorbance", "conditions": "pH 7.4", "measurement": "IC50", "value": "> 50 µM"}
{"Structure (SMILES)": "CO[C@]1(C(=O)N[C@@H](C)c2ccc(-n3cc(F)cn3)nc2)CC[C@H](c2nc(C)cc(Nc3cc(C)[nH]n3)n2)CC1", "target": "CYP3A4", "test": "enzyme activity, inhibitor", "system": "human, liver microsomes", "measurement": "Ki", "value": "24 µM"}
{"Structure (SMILES)": "COc1ccc(-c2cc(OCC(=O)N(C)Cc3cccnc3C)nc(-n3nc(C)cc3C)n2)cc1", "target": "Leucyl-cystinyl aminopeptidase (LNPEP, Homo sapiens, UniProt Q9UIQ6)", "test": "enzyme activity, inhibitor, fluorescence", "measurement": "IC50", "value": "0.157 µM"}
{"Structure (SMILES)": "Oc1ccc2c(c1)CC[C@H](c1ccccc1)[C@@H]2c1ccc(OCCN2CCCC2)cc1", "target": "Progesterone receptor (PGR, Homo sapiens, UniProt P06401)", "test": "ligand displacement, radioligand", "measurement": "IC50", "value": "0.069 µM"}
